Data reported in ChEMBL document CHEMBL4308900, “Synthesis and identification of 2,4-bisanilinopyrimidines bearing 2,2,6,6-tetramethylpiperidine-N-oxyl as potential Aurora A inhibitors” (Bioorg Med Chem, 2019).
The source made the active and inactive calls. The rule behind the calls is not given here.

What was measured:
HeLa [1] = experiment: Antiproliferative activity against human HeLa cells after 48 hrs by MTT assay; format: functional
Summary of the method: (§1)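 MTT assay: cells attached 4–6 h at 37 °C, 5% CO2, then exposed 48 h to graded concentrations from DMSO stocks; 5 mg/mL MTT added for 4 h, formazan dissolved in DMSO, absorbance at 490 nm. GI50 from log plot of percent of control versus concentration; mean of three independent experiments.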

A549 = experiment: Antiproliferative activity against human A549 cells after 48 hrs by MTT assay; format: functional; details: A549, 48 h; summary of the method: as §1
HepG2 = experiment: Antiproliferative activity against human HepG2 cells after 48 hrs by MTT assay; format: functional; details: HepG2, 48 h; summary of the method: as §1
LoVo = experiment: Antiproliferative activity against human LoVo cells after 48 hrs by MTT assay; format: functional; summary of the method: as §1
HeLa [2] = experiment: Disruption of spindle formation in human HeLa cells assessed as shrinkage of microtubule spindles at 1 uM after 24 hrs by DAPI staining based immunofluorescence microscopic analysis; format: functional, cell-based
Summary of the method: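 HeLa cells on coverslips treated 24 h (0.1 or 1 μM; DMSO control); fixed in 4% paraformaldehyde, permeabilised in 0.1% Triton X-100 with 2% BSA, anti-α-tubulin overnight at 4 °C, FITC secondary 2 h room temperature, DAPI for DNA; confocal imaging.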

HeLa [3] = experiment: Cell cycle arrest in human HeLa cells assessed as accumulation at G2/M phase at 1 uM after 12 hrs by propidium iodide staining-based flow cytometric analysis (reference value: 23.57%); format: functional
Summary of the method: (§2)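 HeLa cells exposed 12 h to 1 or 5 μM compound diluted from DMSO (DMSO control), fixed, stained with propidium iodide; DNA content measured by flow cytometry and G1, S, G2/M fractions calculated from the DNA histogram.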

HeLa [4] = experiment: Cell cycle arrest in human HeLa cells assessed as decrease in cyclin B1 protein expression up to 5 uM after 12 hrs by Western blot analysis; format: functional, cell-based
Summary of the method: (§3)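 HeLa cells treated 12 h (0.1, 1, 5 μM for apoptosis proteins); lysed in Tris pH 7.5/NP-40/SDS buffer with protease inhibitors, equal protein on 10% SDS-PAGE, PVDF, 5% BSA block, primary antibodies overnight at 4 °C, β-actin loading control; mean ± SD.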

HeLa [5] = experiment: Induction of apoptosis in human HeLa cells assessed as early apoptotic cells at 0.1 uM after 12 hrs by Annexin V-FITC/propidium iodide staining-based flow cytometric analysis (reference value: 0.75%); format: functional
HeLa [6] = experiment: Induction of apoptosis in human HeLa cells assessed as late apoptotic cells at 0.1 uM after 12 hrs by Annexin V-FITC/propidium iodide staining-based flow cytometric analysis (reference value: 2.32%); format: functional
HeLa [7] = experiment: Induction of apoptosis in human HeLa cells assessed as necrotic cells at 0.1 uM after 12 hrs by Annexin V-FITC/propidium iodide staining-based flow cytometric analysis (reference value: 5.92%); format: functional
HeLa [8] = experiment: Induction of apoptosis in human HeLa cells assessed as viable cells at 1 uM after 12 hrs by Annexin V-FITC/propidium iodide staining-based flow cytometric analysis (reference value: 91.02%); format: functional; details: read-out: Activity
HeLa [9] = experiment: Induction of apoptosis in human HeLa cells assessed as early apoptotic cells at 1 uM after 12 hrs by Annexin V-FITC/propidium iodide staining-based flow cytometric analysis (reference value: 0.75%); format: functional
HeLa [10] = experiment: Induction of apoptosis in human HeLa cells assessed as necrotic cells at 1 uM after 12 hrs by Annexin V-FITC/propidium iodide staining-based flow cytometric analysis (reference value: 5.92%); format: functional
HeLa [11] = experiment: Induction of apoptosis in human HeLa cells assessed as viable cells at 5 uM after 12 hrs by Annexin V-FITC/propidium iodide staining-based flow cytometric analysis (reference value: 91.02%); format: functional; details: read-out: Activity
HeLa [12] = experiment: Induction of apoptosis in human HeLa cells assessed as early apoptotic cells at 5 uM after 12 hrs by Annexin V-FITC/propidium iodide staining-based flow cytometric analysis (reference value: 0.75%); format: functional
HeLa [13] = experiment: Induction of apoptosis in human HeLa cells assessed as necrotic cells at 5 uM after 12 hrs by Annexin V-FITC/propidium iodide staining-based flow cytometric analysis (reference value: 5.92%); format: functional
HeLa [14] = experiment: Induction of apoptosis in human HeLa cells assessed as upregulation of caspase-9 protein expression up to 5 uM after 12 hrs by Western blot analysis; format: functional, cell-based; summary of the method: as §3
HeLa [15] = experiment: Induction of apoptosis in human HeLa cells assessed as downregulation of Bcl-2 protein expression up to 5 uM after 12 hrs by Western blot analysis; format: functional, cell-based; summary of the method: as §3
Aurora kinase A [16] = target: T1, Aurora kinase A (Homo sapiens, UniProt O14965); experiment: Inhibition of Aurora A (unknown origin) using kemptide acetate salt as substrate after 30 mins by kinase-Glo luminescence method
T1 sequence (O14965 whole entry): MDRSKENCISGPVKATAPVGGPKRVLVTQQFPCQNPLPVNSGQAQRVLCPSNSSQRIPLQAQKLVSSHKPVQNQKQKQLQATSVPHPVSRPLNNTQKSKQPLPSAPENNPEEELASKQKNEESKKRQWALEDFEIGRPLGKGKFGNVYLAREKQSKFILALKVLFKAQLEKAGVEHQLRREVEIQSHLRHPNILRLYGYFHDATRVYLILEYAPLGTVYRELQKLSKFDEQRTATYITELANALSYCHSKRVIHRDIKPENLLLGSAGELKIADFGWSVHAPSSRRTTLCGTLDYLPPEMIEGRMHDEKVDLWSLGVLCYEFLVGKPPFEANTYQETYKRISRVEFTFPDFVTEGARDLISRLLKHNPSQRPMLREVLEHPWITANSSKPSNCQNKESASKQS

[17] = target: T2, Aurora kinase A (Homo sapiens) (UniProt O14965); experiment: Inhibition of Aurora A phosphorylation at Thr288 residue in human HeLa cells after 12 hrs by Western blot analysis; format: cell-based
T2 sequence (whole entry): T1 sequence (O14965 whole entry)
Summary of the method: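 HeLa cells given 0, 1.25, 2.5 or 5.0 μM for 12 h; lysates in buffer with phosphatase and protease inhibitors, 10% SDS-PAGE western blot probed for phospho-Aurora A Thr288, phospho-Aurora B Thr232 and total Aurora A/B, β-actin loading control; band levels as mean ± SD versus control.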

[18] = target: T2, Aurora kinase A (Homo sapiens); experiment: Inhibition of Aurora A phosphorylation at Thr288 residue in human HeLa cells at <10 nM after 12 hrs by ELISA; format: cell-based
Summary of the method: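 HeLa cells grown 12 h in 6-well dishes with compound diluted from DMSO at several concentrations; whole-cell lysate captured on anti-Aurora A or B antibody-coated wells, HRP-labelled detection, TMB substrate, stopped with sulphuric acid, absorbance at 450 nm.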

Aurora kinase A [19] = target: T1, Aurora kinase A; experiment: Inhibition of Aurora A phosphorylation at Thr288 residue in human HeLa cells after 12 hrs by ELISA; format: cell-based
Aurora kinase B = Aurora kinase B (Homo sapiens, UniProt Q96GD4); experiment: Inhibition of Aurora B phosphorylation at Thr232 residue in human HeLa cells after 12 hrs by ELISA; format: cell-based
Aurora kinase B, sequence (Q96GD4 whole entry): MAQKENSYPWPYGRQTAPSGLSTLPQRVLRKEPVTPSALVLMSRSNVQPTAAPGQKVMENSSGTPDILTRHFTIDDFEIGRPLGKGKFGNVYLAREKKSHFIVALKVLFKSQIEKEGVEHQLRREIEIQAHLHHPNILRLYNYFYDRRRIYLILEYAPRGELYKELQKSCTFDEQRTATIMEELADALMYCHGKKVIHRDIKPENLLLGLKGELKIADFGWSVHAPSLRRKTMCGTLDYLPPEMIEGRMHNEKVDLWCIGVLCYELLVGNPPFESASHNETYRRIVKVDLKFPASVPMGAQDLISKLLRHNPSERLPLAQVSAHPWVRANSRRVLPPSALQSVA

Homo sapiens [20] = species on record: Homo sapiens; experiment: Selectivity ratio of IC50 for Aurora B (unknown origin) to IC50 for Aurora A (unknown origin)
Homo sapiens [21] = species on record: Homo sapiens; experiment: Selectivity ratio of IC50 for Aurora B in human HeLa cells to IC50 for Aurora A in human HeLa cells; format: cell-based
HeLa [22] = experiment: Cell cycle arrest in human HeLa cells assessed as decrease in accumulation at G1 phase after 12 hrs by propidium iodide staining-based flow cytometric analysis; format: functional; summary of the method: as §2

CC1(C)CC(NC(=O)c2ccc(Nc3ncc(F)c(Nc4ccc(C(=O)Nc5ccccc5Cl)cc4)n3)cc2)CC(C)(C)N1[O]
GI50 (HeLa [1]): 400 nM | GI50 (A549): 1100 nM | GI50 (HepG2): 1200 nM | GI50 (LoVo): 7300 nM | Activity (HeLa [2]): Active | Activity (HeLa [3]): 40.67% | Activity (HeLa [4]): Active | Activity (HeLa [5]): 1.12% | Activity (HeLa [6]): 2.94% | Activity (HeLa [7]): 5.63% | viability at 1 µM (HeLa [8]): 78.7% | Activity (HeLa [9]): 3.28% | Activity (HeLa [10]): 9.93% | viability at 5 µM (HeLa [11]): 67.7% | Activity (HeLa [12]): 4.85% | Activity (HeLa [13]): 10.75% | Activity (HeLa [14]): Active | Activity (HeLa [15]): Active | IC50 (Aurora kinase A [16]): 0.06 nM | inhibition [17]: Dose-dependent effect | inhibition [18]: inactive | IC50 (Aurora kinase A [19]): 8 nM | IC50 (Aurora kinase B): 538 nM | Ratio IC50 (Homo sapiens [20]): 42 | Ratio IC50 (Homo sapiens [21]): 67 | Activity (HeLa [22]): Dose-dependent effect
